Assay outcomes from PubChem.
Insulin prom act: TRM-6 insulin promoter activation. TRM-6 cells (human fetal islet line), insulin promoter eGFP reporter, imaging; plate-scaled: unstimulated 0, stimulated control 100. activation, % at 2 µM. hit rate 0.81% among 130,000;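 active = activation at 2 µM above a set limit, confirmed on inspection of the cell images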;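 note: share of cells whose green reporter signal exceeds an intensity cutoff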
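Test system: TRM-6 insulin promoter–eGFP reporter cells / Quantity: 1,000 cells per well / Reagent: tamoxifen inducer, 0.75 µM, in seeding medium / Compound dosing: 2 µM final, single concentration / Schedule: overnight tamoxifen, then two-day compound incubation at 37 °C / Measured by: automated fluorescence imaging of paraformaldehyde-fixed, Hoechst-counterstained cells, green channel / Read-out: percent activation from GFP-positive cell fraction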
Each line names hits and unclear results; the compound was inactive in the other large screens. The sample as a whole holds a higher share of hits than the screen did.

CC(C)(C)C1CCC(=NOC(=O)c2ccc(F)cc2)CC1 (centres undefined)	none
CCC(C)(C(=O)NC1CCCCC1)N(Cc1cccs1)C(=O)c1ccccn1 (centres undefined)	none
Cc1ccc(-c2nn(-c3cc(Cl)ccc3[N+](=O)[O-])c(=O)c3ccccc23)cc1	none
CN(C)S(=O)(=O)Oc1cc(Cl)ccc1C(=O)Nc1ccc(F)cc1F	none
Cc1ccccc1/C=N/Nc1ccnc2cc(Cl)ccc12	none
CN(C)S(=O)(=O)c1ccc(Oc2ccccc2)cc1	Insulin prom act 475.0
Clc1ccc(CNc2nnnn2-c2ccccc2)c(Cl)c1	none
O=C(C/C=N\OCc1ccc([N+](=O)[O-])cc1)Nc1ccc(F)cc1F	none
O=C(NCc1ccccc1)N1CCN(c2ccc(F)cc2)CC1	none
O=C(Nc1cc2c(oc1=O)CCCC2=O)c1cccc(Cl)c1	none
COc1cc(C2CC(=O)Nc3c2c(=O)nc2c(C)cccn32)cc(OC)c1OC (centres undefined)	none
CCCn1c(Nc2ccccc2)nc2ccccc21	none
Cc1cc(NC(=O)CCC(=O)N(CC(=O)NCC2CCCO2)c2ccc3c(c2)OCCO3)no1 (centres undefined)	none
O=C(Nc1ccccc1[N+](=O)[O-])c1cccnc1Cl	none
O=C(NN1C(=O)c2ccc(-c3ccc4c(c3)C(=O)N(NC(=O)c3cccnc3)C4=O)cc2C1=O)c1cccnc1	none
Cc1c(Cl)cccc1NC(=O)CSc1nnc(CCNC(=O)OC(C)(C)C)o1	none
OCCN1CCN(c2cc(-c3ccccc3)c3ccccc3n2)CC1	none
CC(=O)c1ccc(N2CCN(S(=O)(=O)c3cccc(S(=O)(=O)N4CCOCC4)c3)CC2)cc1	none
CCCCOC(=O)n1c(SCC(=O)N(CC)CC)nc2ccccc21	none
Cc1ccc(S(=O)(=O)CCC(=O)N2CCc3ccccc32)cc1	none
CCc1cc2c(=O)c(-c3cnn(-c4ccccc4)c3)c(C(F)(F)F)oc2c(CN(C)C)c1O	none
COc1ccc(CCNC(=O)c2cc(S(=O)(=O)N3CCC4(CC3)OCCO4)ccc2F)cc1OC	none
O=C(O)c1cccc(NC(=O)C2C3C=CC(C3)C2C(=O)O)c1 (centres undefined)	none
Cn1c(CC(=O)Nc2ccccc2)nnc1SCCOc1ccccc1	none
O=C1CCC(C(=O)Nc2cccc(Oc3ccccc3)c2)=NN1	none
CCOc1ccc(CC(=O)Nc2ccc(-c3ccc4nnc(C)n4n3)cc2)cc1	none
Cc1ccccc1N1C(=O)CC2(CCCC2)CC1=O	none
CCN1/C(=C/C(C)=C/c2sc3ccccc3[n+]2CC)Sc2ccccc21	Insulin prom act 640.7
Cc1ccccc1N1C(=O)CN(Cc2sccc2C)C1=S	Insulin prom act 84
CNc1nc(Oc2ccc(C(=O)OC)cc2)nc(SC)n1	Insulin prom act 494
O=C(CN1CC(c2ccccc2)CC1=O)N/N=C/c1cc(Br)ccc1O (centres undefined)	none
CC(C)C(NC(=O)C12CC3CC(CC(C3)C1)C2)C(=O)N/N=C/C1=C(N2CCOCC2)C(=C\c2ccc([N+](=O)[O-])cc2)/CC1 (centres undefined)	none
CCCN(Cc1cc2cc(C)ccc2[nH]c1=O)S(C)(=O)=O	none
CC(=O)N(C)c1ccc(OCC(O)Cn2c3ccc(Cl)cc3c3cc(Cl)ccc32)cc1 (centres undefined)	none
O=C1S/C(=C/c2ccc(N3CCOCC3)o2)C(=O)N1Cc1c(F)cccc1Cl	Insulin prom act 178
CCOc1ccc(C(=O)OCCN(CC)CC)cc1	none
COCCCn1c(CCC(=O)O)ccc1-c1cccs1	Insulin prom act 86.5
CCNC(=O)CC1C(=O)N(c2ccc(F)cc2)C(=O)N1CCc1ccc(OC)cc1 (centres undefined)	Insulin prom act 154
O=C(N/N=C/C1=C(N2CCOCC2)C(=C\c2ccccc2)/CC1)Nc1ccccc1	none
COCCN1CCN(c2cc(-c3ccccc3)nc3cc(-c4cccc(F)c4)nn23)CC1	none
COc1cccc2c1OC1(C)CC2NC(=O)N1Cc1ccccc1 (centres undefined)	none
COc1cc(/C=C2\N=C(c3c(-c4ccccc4)noc3C)OC2=O)ccc1OC(C)=O	none
COc1cccc(CN(C)C(=O)c2ccc3nccnc3c2)c1	none
Cc1ccc(-c2n[nH]c(=S)n2/N=C/c2c(C)nn(-c3ccccc3)c2C)cc1	none
O=C(CCn1c(=O)c2sccc2n(CC(=O)OCc2ccccc2)c1=O)NCc1ccccc1	none
COc1ccc(C(=O)N2CCCC(c3ccccc3)C2)cc1 (centres undefined)	Insulin prom act 136.4
CCN(CC)C(=O)c1ccc(S(=O)(=O)NCc2cccnc2)cc1	none
O=C(COc1ccc(F)cc1)Nc1ccc(-n2cnnn2)cc1	none
CN(C)/C=C(\C#N)C(=O)N/N=C/c1ccc(Cl)cc1	none
NC(=O)C1(N2CCCCC2)CCN(CC(=O)Nc2ccccc2-c2ccccc2)CC1	none
CC(C)c1ccc(C2C(C#N)=C(N)N3C(=C2C#N)Sc2ccccc23)cc1 (centres undefined)	none
C#C[C@]1(O)CC[C@H]2[C@@H]3CCc4cc(OC)ccc4[C@H]3CC[C@@]21C	none
CCN1C(c2ccccc2)=C(c2ccccc2)S/C1=C\C=C1/SC(=S)N(C)C1=O	none
Cc1csc(NC(=O)C2CCN(S(=O)(=O)c3ccccc3F)CC2)n1	none
Cc1ccc(-c2cc(C(=O)N/N=C/c3c(C)nn(C)c3C)c3ccccc3n2)cc1C	none
O=C(COc1ccc(C(=O)c2ccccc2)cc1)NCC(=O)Nc1ccccc1Br	none
Cc1[nH]n2c(=O)c3c(nc2c1-c1ccccc1)CCC3	none
S=C(NCc1ccco1)N1CCN(Cc2ccc(Cl)cc2Cl)CC1	none
Cc1ccc2c(c1)c(C)c(C)n2CC(O)CN1CCOCC1 (centres undefined)	Insulin prom act 533
Cc1ccc(-c2nnn(CC(=O)N(Cc3ccccc3F)C(C(=O)NC3CCCC3)c3ccncc3)n2)o1 (centres undefined)	none
Cc1ccc(NC(=O)CNC2CCS(=O)(=O)C2)cc1C (centres undefined)	none
Cc1cccc(C)c1C(OCCN(C)C)C1CCCCC1 (centres undefined)	none
Cn1c(Nn2cnnc2)nc2ccccc21	Insulin prom act 121
O=C(COC(=O)CNC(=O)c1ccc(Cl)cc1)Nc1ccc(Cl)cc1C(F)(F)F	none
CC1(C(=O)O)Oc2cccnc2NC1=O (centres undefined)	Insulin prom act 409
CCn1c(SCC(=O)N2CCN(c3ccccc3)CC2)nnc1-c1ccncc1	none
O=C(CSc1ncnc2c1cnn2CCO)Nc1cccc(C(F)(F)F)c1	none
Cc1nc2ccc(Nc3ccncc3)cc2s1	none
CCC(C(=O)NC1CCCC1)N(C(=O)Cn1nnc(-c2ccc(C)o2)n1)c1cnc2ccccc2c1 (centres undefined)	Insulin prom act 160
O=S(=O)(c1ccc(OCC(O)CN2CCN(c3ccccc3)CC2)cc1)N1CCOCC1 (centres undefined)	none
COCCn1c(-c2ccc(-c3ccc([N+](=O)[O-])cc3Br)o2)nc2c1c(=O)[nH]c(=O)n2CC(C)C	none
Cc1ccc(CNc2ccc3c(c2)OCO3)cc1	Insulin prom act 440.5
COc1cc(OC)cc(C(=O)N[C@H](C(=O)OCC(=O)Nc2ccc(F)c(F)c2)C(C)C)c1	none
O=S(=O)(NCC1NCCc2ccccc21)c1ccccc1 (centres undefined)	none
O=C(Cc1ccc(Br)cc1)N1CCN(c2ccccc2)CC1	Insulin prom act 466.7
CCOC(=O)N1CCN(CCC(=O)Nc2cc([N+](=O)[O-])ccc2OC)CC1	Insulin prom act 331
COc1ccc(NC(=O)CSc2nnnn2C)cc1	none
C=C(C)COc1ccc2c3c(c(=O)oc2c1OCC(=C)C)CCC3	Insulin prom act 142.9
CCN(CCCNC(=O)C1CCC(=O)N1C(C)C)c1cccc(C)c1 (centres undefined)	none
Cc1cc(Cl)c(OCCN2C(=O)NC(C)(C)C2=O)c(Br)c1	Insulin prom act 538.5
Cc1cccc(Nc2ccccc2C(=O)O)c1C	none
CCn1c(SCC(=O)Nc2nc3ccc(C)cc3s2)nc2c(c1=O)SC(C)C2 (centres undefined)	none
COc1cccc(N(CC(=O)NCCSc2ccc(Cl)cc2)S(C)(=O)=O)c1	Insulin prom act 93.1
Cc1c(NC(=O)CSc2nc3ccccc3n2C)c(=O)n(-c2ccccc2)n1C	none
O=C(O)c1ccc(C(=O)Nc2cccc(NC(=O)C3CCCO3)c2)cc1 (centres undefined)	none
